Assay results published in paper PMC3834432 (Toxicological Research, 2012).

Assay: Micro-SPECT/CT imaging
Type: in vivo
Details: normal female ICR mice; 37 MBq i.v.; SPECT image at 30 min post injection
How it was run: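 Female ICR mice, obtained at 7 weeks old from a specific pathogen-free colony, were held three weeks for quarantine and adaptation. Housing was 23 ± 2 °C, 50 ± 5% humidity, 12 h light/dark, with diet and water ad libitum. Under 2% isoflurane, lying prone, mice were imaged on a small-animal SPECT/CT with a single-pinhole high-sensitivity mouse collimator.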

Substance | Blood clearance (SPECT image, words) | Excretion / clearance from the body (SPECT image, words)
Gly-Gly- Gly-Gly-Gly [^99mTc-tricarbonyl-Gly(5)] | fast blood clearance | –
Gly-Gly-Gly [^99mTc-tricarbonyl-Gly(3)] | fast blood clearances | good clearance property in vivo
